# Non-standard residues stand in square brackets, D forms with d. Residues, ends and D or L forms follow the SMILES beside them. Phe(4-Br) = N[C@@H](Cc1ccc(Br)cc1)C(=O)O; NMeCha = CN[C@@H](CC1CCCCC1)C(=O)O; hArg = N=C(N)NCCCC[C@H](N)C(=O)O; Nle = CCCC[C@H](N)C(=O)O; Aib = CC(C)(N)C(=O)O
# Experiments:
# Mus musculus [1] = experiment: Hypotensive effect in anesthetized wild type mouse assessed as total time duration of hypotensive effect at 1.4 uM/Kg, iv administered via right jugular vein measured for 60 mins; assay type: functional; conditions: 1 h
# In short: (§1)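 Anesthetized mice received peptide at 1.4 μM kg−1 body weight, or equal-volume saline, by injection into the right jugular vein (n = 3). HR, MABP, SBP and DBP were recorded from blood pressure traces and reported as mean ± S.E.M.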
# Neprilysin [2] = molecular target: T1, Neprilysin (Homo sapiens, UniProt P08473); experiment: Proteolytic stability assessed as recombinant human NEP-mediated compound degradation by measuring half life incubated for 24 hrs by LC-MS analysis; assay type: ADME; conditions: 24 h
# T1 sequence (P08473 whole entry): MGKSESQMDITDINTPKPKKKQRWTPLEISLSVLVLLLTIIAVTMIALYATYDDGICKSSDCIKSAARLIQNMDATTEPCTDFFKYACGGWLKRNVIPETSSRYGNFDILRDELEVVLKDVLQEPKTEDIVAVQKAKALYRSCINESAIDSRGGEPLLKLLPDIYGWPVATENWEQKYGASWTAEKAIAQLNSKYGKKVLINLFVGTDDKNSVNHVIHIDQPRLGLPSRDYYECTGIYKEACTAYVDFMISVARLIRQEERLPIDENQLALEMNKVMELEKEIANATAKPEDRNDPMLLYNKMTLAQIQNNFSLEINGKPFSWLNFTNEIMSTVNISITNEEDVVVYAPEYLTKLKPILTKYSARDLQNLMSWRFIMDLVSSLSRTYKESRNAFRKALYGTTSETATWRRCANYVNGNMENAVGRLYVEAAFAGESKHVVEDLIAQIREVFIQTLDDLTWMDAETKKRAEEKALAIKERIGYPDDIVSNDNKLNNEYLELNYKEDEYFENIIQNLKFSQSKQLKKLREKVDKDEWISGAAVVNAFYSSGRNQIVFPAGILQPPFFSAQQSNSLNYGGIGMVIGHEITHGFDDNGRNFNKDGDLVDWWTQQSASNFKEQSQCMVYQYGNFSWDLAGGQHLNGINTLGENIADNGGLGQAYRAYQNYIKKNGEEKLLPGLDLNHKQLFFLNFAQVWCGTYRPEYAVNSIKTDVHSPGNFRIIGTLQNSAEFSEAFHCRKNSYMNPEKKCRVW
# [3] = Protein binding in pooled human plasma at 100 uM incubated for 3 hrs by equilibrium dialysis method; assay type: ADME, cell-free; conditions: read-out: PPB (converted)
# In short: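 Equilibrium dialysis. DMSO stock (1 mM) diluted to 100 μM final in 55% pooled human plasma stabilized with EDTA and MLN-4760, dialyzed against PBS pH 7.4 at 37 °C, 120 rpm, 3 h. Retentate diluted with PBS and dialysate with plasma, then quenched with 10% TFA/acetonitrile. Dans-YVG internal standard added, centrifuged, LC-MS.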
# Apelin receptor [4] = molecular target: T2, Apelin receptor (Homo sapiens, UniProt P35414); experiment: Activation of recombinant human APJ receptor expressed in rat Chem-5 cells assessed as increase in Ca2+ mobilization by FLIPR Calcium 6-QF fluorescent dye based assay; assay type: cell-based
# T2 sequence (P35414 whole entry): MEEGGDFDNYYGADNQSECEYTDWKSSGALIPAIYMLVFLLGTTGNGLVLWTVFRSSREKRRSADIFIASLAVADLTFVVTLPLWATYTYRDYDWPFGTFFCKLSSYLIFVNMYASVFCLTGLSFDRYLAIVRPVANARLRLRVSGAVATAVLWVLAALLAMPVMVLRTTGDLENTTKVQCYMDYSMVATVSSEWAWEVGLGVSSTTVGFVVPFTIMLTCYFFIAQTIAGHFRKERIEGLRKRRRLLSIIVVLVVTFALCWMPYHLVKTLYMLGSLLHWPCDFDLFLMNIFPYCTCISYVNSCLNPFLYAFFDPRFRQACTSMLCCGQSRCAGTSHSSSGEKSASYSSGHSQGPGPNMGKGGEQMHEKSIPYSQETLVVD
# In short: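 Frozen Chem-5 cells stably expressing human APJ, thawed per supplier protocol, loaded 1 h with Calcium 6-QF dye in HBSS/20 mM HEPES/0.2% DMSO/2.5 mM probenecid, pH 7.6. Cells washed three times and rested 10 min, then read on FLIPR. Agonist response taken as maximum fluorescence change over baseline. pEC50 from four-parameter logistic fit; triplicates.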
# [5] = Stability in human plasma assessed as half life at 1 mM measured for 24 hrs by LC-MS analysis; assay type: ADME, cell-free
# In short: (§2)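 Plasma (20 μL, human or murine) prewarmed to 37 °C, then 5 μL of 1 mM peptide added and incubated at 37 °C. Samples quenched at 1, 3, 6 and 24 h with 6 M GuHCl/80% ACN and Dans-YVG internal standard, centrifuged, solid-phase extracted and analyzed by LC-MS. Peptide/standard peak-area ratio normalized to 0 h; triplicates.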
# Mus musculus [6] = experiment: Hypotensive effect in anesthetized wild type mouse assessed as change in mean arterial blood pressure at 1.4 uM/Kg, iv administered via right jugular vein measured for 60 mins; assay type: functional; conditions: 1 h; in short: as §1
# Neprilysin [7] = molecular target: T1, Neprilysin; experiment: Proteolytic stability assessed as recombinant human NEP-mediated compound degradation incubated for 24 hrs by LC-MS analysis; assay type: ADME
# In short: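 Recombinant human NEP diluted to 2 ng μL−1 in NEP-B buffer and preincubated 10 min at 37 °C. Peptide (1 mM aqueous solution) added and incubated at 37 °C. Aliquots taken at 0, 2, 10, 20 and 48 h, quenched and quantified by LC-MS; triplicate per time point.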
# [8] = Stability in mouse plasma assessed as half life at 1 mM measured for 24 hrs by LC-MS analysis; assay type: ADME, cell-free; in short: as §2
# Apelin receptor [9] = molecular target: T3, Apelin receptor (Rattus norvegicus, UniProt Q9JHG3); experiment: Displacement of [125I]-pyr-1-apelin-13 from EGFP tagged rat apelin receptor expressed in CHO cell membrane incubated for 3 hrs by gamma counter analysis; assay type: cell membranes
# T3 sequence (Q9JHG3 whole entry): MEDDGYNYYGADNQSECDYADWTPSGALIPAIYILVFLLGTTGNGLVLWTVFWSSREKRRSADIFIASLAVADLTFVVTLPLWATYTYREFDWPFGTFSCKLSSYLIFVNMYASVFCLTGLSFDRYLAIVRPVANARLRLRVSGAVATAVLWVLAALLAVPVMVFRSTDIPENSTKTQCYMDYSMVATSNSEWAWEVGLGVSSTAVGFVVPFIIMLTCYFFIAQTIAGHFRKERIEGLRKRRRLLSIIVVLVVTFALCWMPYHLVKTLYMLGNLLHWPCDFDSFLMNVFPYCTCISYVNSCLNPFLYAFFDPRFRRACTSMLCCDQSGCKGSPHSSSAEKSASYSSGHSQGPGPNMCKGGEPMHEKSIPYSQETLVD
# In short: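 Crude membranes (1 μg/assay) from CHO cells stably expressing wild-type rat APJ-EGFP, incubated 3 h at 20 °C with 0.2 nM [125I]-pyr-1-apelin-13 (Lys8 Bolton–Hunter monoiodinated) and competitor at various concentrations. Binding buffer: 50 mM HEPES, 5 mM MgCl2, 1% BSA, pH 7.5. Quenched with cold buffer, GF/C filtered and washed, gamma counted; triplicates.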
t1/2 (Neprilysin [2]),"fraction unbound at 3 h, 100 µM [3]",EC50 (Apelin receptor [4]),half-life at 1000 µM [5],Stability (Neprilysin [7]),half-life at 1000 µM [8],Ki (Apelin receptor [9]),SMILES,Time (Mus musculus [1]),Activity (Mus musculus [6])
657 min,0.43,4.27 nM,54 min,,,,CCCC[C@H](NC(=O)[C@@H]1CCCN1C(=O)CNC(=O)[C@H](CCCCN)NC(=O)[C@H](Cc1c[nH]cn1)NC(=O)[C@H](CO)NC(=O)[C@H](CC(C)C)NC(=O)[C@H](CCCNC(=N)N)NC(=O)[C@@H]1CCCN1C(=O)[C@H](CCCNC(=N)N)NC(=O)[C@H](CCC(N)=O)NC(=O)[C@H](CCCNC(=N)N)NC(=O)[C@H](CCCNC(=N)N)NC(=O)[C@H](Cc1ccccc1)NC(=O)[C@@H](N)CCCCN)C(=O)NC(C)(C)C(=O)N[C@@H](Cc1ccc(Br)cc1)C(=O)O (H-KFRRQRPRLSHKGP[Nle][Aib][Phe(4-Br)]-OH),33 min,10.24 mmHg
,0.31,72.4 nM,205 min,Stable,21.6 min,0.646 nM,CCCC[C@H](NC(=O)[C@@H]1CCCN1C(=O)CNC(=O)[C@H](CCCCN)NC(=O)[C@H](Cc1c[nH]cn1)NC(=O)[C@H](CO)NC(=O)[C@H](CC1CCCCC1)N(C)C(=O)[C@H](CCCCNC(=N)N)NC(=O)[C@@H]1CCCN1C(=O)[C@H](CCCNC(=N)N)NC(=O)[C@H](CCC(N)=O)NC(=O)[C@H](CCCNC(=N)N)NC(=O)[C@H](CCCNC(=N)N)NC(=O)[C@H](Cc1ccccc1)NC(=O)[C@@H](N)CCCCN)C(=O)NC(C)(C)C(=O)N[C@@H](Cc1ccc(Br)cc1)C(=O)O (H-KFRRQRP[hArg][NMeCha]SHKGP[Nle][Aib][Phe(4-Br)]-OH),60 min,47.57 mmHg
,0.32,16.2 nM,174 min,Stable,26.4 min,2 nM,CCCC[C@H](NC(=O)[C@@H]1CCCN1C(=O)CNC(=O)[C@H](CCCCN)NC(=O)[C@H](Cc1c[nH]cn1)NC(=O)[C@H](CO)NC(=O)[C@H](CC1CCCCC1)N(C)C(=O)[C@H](CCCNC(=N)N)NC(=O)[C@@H]1CCCN1C(=O)[C@H](CCCNC(=N)N)NC(=O)[C@H](CCC(N)=O)NC(=O)[C@H](CCCNC(=N)N)NC(=O)[C@H](CCCNC(=N)N)NC(=O)[C@H](Cc1ccccc1)NC(=O)[C@@H](N)CCCCN)C(=O)NC(C)(C)C(=O)N[C@@H](Cc1ccc(Br)cc1)C(=O)O (H-KFRRQRPR[NMeCha]SHKGP[Nle][Aib][Phe(4-Br)]-OH),60 min,28.83 mmHg

# From ChEMBL document CHEMBL5233202, “Metabolically stable apelin-analogues, incorporating cyclohexylalanine and homoarginine, as potent apelin receptor activators” (RSC Med Chem, 2021)
